SENP7 inh: SENP7 protease inhibition; inhibition, % at 5 µM; Q9BQF6; recombinant SENP7, Z-RLRGG-aminoluciferin luminescence, 40 min; AID 434973; 1.5% of 330,000 active;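 active = inhibition above about 50% at the single test dose, limit read from the data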;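 note: plate controls were DMSO with enzyme for no effect and no enzyme buffer wells for full effect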
Target sequence (Q9BQF6 706-1050 limits assumed): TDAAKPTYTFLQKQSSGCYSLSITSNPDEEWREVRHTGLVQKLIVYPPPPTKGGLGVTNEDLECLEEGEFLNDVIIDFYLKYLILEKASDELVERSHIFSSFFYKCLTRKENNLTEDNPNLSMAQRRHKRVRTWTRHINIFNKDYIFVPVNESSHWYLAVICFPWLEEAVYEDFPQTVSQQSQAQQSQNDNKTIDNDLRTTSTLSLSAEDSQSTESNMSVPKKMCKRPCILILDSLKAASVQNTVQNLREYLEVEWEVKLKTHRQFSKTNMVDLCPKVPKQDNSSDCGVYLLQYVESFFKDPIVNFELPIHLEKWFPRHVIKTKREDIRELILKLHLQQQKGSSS
SENP8 block-1: SENP8 protease inhibition. inhibition, % at 10 µM. 1.2% of 330,000 active. purified SENP8, Z-RLRGG-aminoluciferin cleavage, luminescence. Q96LD8; in the data active = inhibition above about 50%
Target sequence (Q96LD8 whole entry, looked up): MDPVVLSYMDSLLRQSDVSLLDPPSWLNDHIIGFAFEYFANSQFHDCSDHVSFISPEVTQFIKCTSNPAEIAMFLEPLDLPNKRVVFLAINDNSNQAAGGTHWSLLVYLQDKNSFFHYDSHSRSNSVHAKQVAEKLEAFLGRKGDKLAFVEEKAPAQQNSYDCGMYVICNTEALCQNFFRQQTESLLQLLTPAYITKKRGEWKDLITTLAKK
SENP8 block-2: blocks human SENP8 cleavage of Nedd8 substrate; inhibition, % at 20 µM; Q96LD8; 0.64% of 360,000 active; recombinant SENP8, Nedd8 substrate fluorescence; in the data active = inhibition mostly above about 40%, no sharp cut-off; inactive = mostly below about 27%
SENP6 inh: SENP6 protease inhibition; inhibition, % at 10 µM; 1.8% of 330,000 active; Recombinant SENP6 catalytic domain, aminoluciferin luminescence; AID 2599;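 active = inhibition above about 50% at the single tested dose, limit read from the data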;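 note: plate controls were DMSO wells with enzyme for no effect and DMSO wells lacking enzyme for full effect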
Platelet DG rel: platelet dense granule release activity | human platelet-rich plasma, SFLLRN dense granule ATP release, luminescence | inhibition, %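 (compounds screened at 7.5 µM in platelet-rich plasma)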 | 0.22% of 300,000 active;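 active = mean replicate score, as percent of positive control, at or above 50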
SENP1 inh: inhibitors of human SENP1 SUMO protease catalytic domain; Q9P0U3; recombinant SENP1 catalytic domain, CyPet-SUMO1-YPet FRET cleavage; inhibition, % at 10 µM; 0.21% of 360,000 active;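 active = inhibition at least 30% at 10 µM, raw YFP signal under a set limit, fluorescence ratio 0.5 to 1.5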;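 note: 0% = enzyme with DMSO and 100% = no enzyme wells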
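system = hSENP1 catalytic domain, recombinant | reagent = SFCypet-SUMO1-SFYpet substrate at 25 nM | doses = one dose per compound, 10 µM, 0.5% DMSO | incubation = enzyme reaction for 50 min at room temperature, dark | measured by = FRET, CFP and YFP emission | controls = no-enzyme low, enzyme-DMSO high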
SENP8 conf: human SENP8 inhibition, confirmed. shares compounds with SENP7 inh. Recombinant SENP8, Z-RLRGG-aminoluciferin luminescence, 60 min. inhibition, % at 12.5 µM. 40% of 6,200 active;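 active = mean inhibition across replicates above about 50%, limit read from the data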
SENP6 conf: confirmation of human SENP6 protease inhibitors | recombinant SENP6, Z-RLRGG-aminoluciferin luminescence | inhibition, % at 12.5 µM | shares compounds with SENP7 inh | 58% of 6,200 active
SENP7 confirm: human SENP7 inhibition, confirmed | 69% of 6,200 active | shares compounds with SENP7 inh | inhibition, % at 12.5 µM | recombinant SENP7, Z-RLRGG-aminoluciferin luminescence, 40 min
Casp3 SENP sel: inhibits human caspase-3 in SENP selectivity test; shares compounds with SENP7 inh; purified caspase-3, Z-DEVD-aminoluciferin luminescence, 60 min; inhibition, % at 12.5 µM; 60% of 6,200 active;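 active = mean inhibition above about 50%, limit read from the data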;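 note: plate controls were enzyme with DMSO for no effect and wells without caspase-3 for full effect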
SENP luc ctr: luminescence interference (SENP counter-screen); shares compounds with SENP7 inh; Pre-incubated SENP8/Z-RLRGG-aminoluciferin, luciferase luminescence interference; inhibition, % at 12.5 µM; 39% of 6,200 active;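 active = mean inhibition above about 50% when retested at one dose, limit read from the data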;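 note: plate controls were DMSO wells with completed reaction for no effect and substrate without enzyme for full effect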
An asterisk follows results filed as active; x = no result given. Rows were chosen to be rich in hits. Some 2.6% of all compounds tested hit in one or more screens of this group.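 Rule for the calls, unless noted: active = mean inhibition above about 50% in the one-dose retest (limit read from the data); inactive = the rest.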

SMILES	SENP7 inh	SENP8 block-1	SENP8 block-2	SENP6 inh	Platelet DG rel	SENP1 inh	SENP8 conf	SENP6 conf	SENP7 confirm	Casp3 SENP sel	SENP luc ctr
N#CCOc1ccccc1/C=C/c1nc2ccccc2c(=O)[nH]1	2	-8	-62	-10	4	-1	x	x	x	x	x
O=C(Oc1ccccc1)c1ccc(NC(=O)c2ccco2)cc1	91*	66*	5	7	16	0	33	66*	85*	78*	36
O=C(c1ccccc1)c1cnc(-c2ccccc2)s1	96*	89*	6	93*	5	0	54*	50	73*	62*	20
N/C(=N\OC(=O)c1cccs1)c1ccc(Cl)cc1	68*	51*	18	61*	-8	2	5	6	11	7	11
O=[N+]([O-])c1ccc(O)c(/C=N/Nc2ncnc3c2cnn3-c2ccccc2)c1	93*	93*	14	90*	6	-54	87*	91*	100*	43	3
CC(/C=N\NC(=O)CN1CCN(S(=O)(=O)c2ccc(C)cc2)CC1)=C\c1ccccc1	x	x	11	x	-3	1	x	x	x	x	x
O=C(NC1CCCCC1)c1sc(=S)n2c1[nH]c(=O)c1ccccc12	-13	29	35	15	3	0	x	x	x	x	x
O=[N+]([O-])c1ccc(O)c(N=Cc2sc3ccccc3c2O)c1	x	x	-108	x	0	-48	x	x	x	x	x
CCCc1cc(C(=O)Nc2cccc(Cl)c2)no1	93*	90*	5	98*	27	1	94*	96*	102*	92*	90*
Cc1ccc(NC(CC(=O)c2ccccc2)C(=O)O)cc1Cl (stereo not drawn)	65*	74*	-34	-8	11	-13	-12	8	18	36	19
N#C/C(=C(/O)c1ccco1)c1nc2ccccc2s1	57*	81*	-36	90*	5	-32	91*	91*	100*	91*	74*
Cc1ccc(F)cc1C(=O)N1CCCC(C)(C(=O)NS(=O)(=O)C2CC2)C1 (stereo not drawn)	x	x	14	x	x	0	x	x	x	x	x
O=C1c2ccccc2-c2nc3ccccc3cc21	90*	86*	14	91*	10	-2	0	88*	99*	86*	70*
CCc1cc(C(=O)Nc2cc(S(=O)(=O)N3CCCCC3)ccc2N2CCN(C)CC2)sc1C	x	x	-13	x	x	-11	x	x	x	x	x
O=C(Nc1ccc(-c2noc(-c3cccs3)n2)cc1)c1cccnc1	55*	20	7	38	2	-3	5	41	68*	26	7
Cc1ccc(NC(=O)c2cc3ccccc3oc2=O)cc1S(=O)(=O)N(C)C	73*	25	9	36	8	0	22	25	17	39	7
CCN(CC)c1ccc(/C=N/NC(=O)c2ccco2)c(O)c1	63*	30	-450	59*	21	-33	37	59*	86*	60*	65*
COc1cc2c3c(c1OC)C(=O)CC3CCCC2 (stereo not drawn)	x	x	-415	x	x	-3	x	x	x	x	x
COc1cccc(Oc2ccc3nnc(C(F)(F)F)n3n2)c1	-4	-2	1	-10	1	2	x	x	x	x	x
CN1C(=O)CSc2ccc(NC(=O)N3CCc4ccccc43)cc21	46	47	2	59*	-4	4	57*	54*	85*	62*	53*
O=C(NC1=NCCS1)c1cc2ccccc2o1	60*	34	9	53*	12	1	47	48	81*	77*	58*
Cc1nnc(NC(=O)CSc2nnc(CC(=O)Nc3ccccc3F)n2C)s1	-5	-4	16	4	2	1	x	x	x	x	x
CCc1ccc(NC(=O)c2noc3c2CCCCC3)cc1	4	-19	13	-7	4	-2	x	x	x	x	x
Cc1ccc2nc(-c3ccccn3)[nH]c2c1	91*	83*	-91	90*	58*	-2	92*	91*	100*	96*	91*
O=C1OCC(c2ccc(Cl)s2)=C1c1ccccc1[N+](=O)[O-]	0	-3	13	2	-5	1	x	x	x	x	x
SMILES	SENP7 inh	SENP8 block-1	SENP8 block-2	SENP6 inh	Platelet DG rel	SENP1 inh	SENP8 conf	SENP6 conf	SENP7 confirm	Casp3 SENP sel	SENP luc ctr
O=C(Nc1cc(Cl)ccc1N1CCOCC1)c1ccc(Br)o1	7	-2	-8	1	1	0	x	x	x	x	x
O=C(/C=C/Nc1ccc(Br)cn1)c1cccc(OC(F)F)c1	62*	49	-263	40	x	-40	15	31	34	17	1
CCCCC(=O)Nc1cc2nn(-c3ccc(OC)cc3)nc2cc1C	-11	-3	-320	-50	5	3	x	x	x	x	x
O=C(Oc1ccc(/C=N/Nc2ccccc2)cc1)c1ccccc1	-1	-10	17	-13	2	3	x	x	x	x	x
O=C(CCCC(=O)N/N=C\c1ccccn1)N/N=C\c1ccccn1	4	-1	5	-2	1	1	x	x	x	x	x
COc1cc(-c2cc(=O)c3ccccc3o2)ccc1O	-1	-3	12	2	1	-8	x	x	x	x	x
Cc1cccc(C)c1NC(=O)Cn1c(=O)n(CCCC(=O)NC2CCN(Cc3ccccc3)CC2)c(=O)c2ccccc21	1	-1	15	-14	-4	-1	x	x	x	x	x
Cc1cn2c(=O)c(C(=O)N3CCN(c4ccccc4F)CC3)cnc2s1	-4	-4	-6	-8	-5	2	x	x	x	x	x
Cc1cc(O)cc2c1C(=O)/C(=C/c1ccco1)O2	2	63*	-71	67*	14	-21	85*	87*	98*	90*	89*
Cc1ccc(C(=O)ONc2ccc(N=NC(=O)c3ccccc3O)cc2)cc1	-2	24	32	20	1	12	x	x	x	x	x
CCCC(=O)Nc1nc(-c2ccccc2)ns1	-2	0	13	-6	1	-1	x	x	x	x	x
COCCCNC(=O)CC1C[C@H](C(=O)N2CCOCC2)[C@@]2(C)c3[nH]c4ccc(OC)cc4c3CCN2C1=O (stereo partly drawn)	1	x	0	x	x	1	x	x	x	x	x
CCC(CO)Oc1cc(NCc2ccc(C)cc2)c2ncn(C(C)C)c2c1 (stereo not drawn)	-7	-6	24	-9	x	-28	x	x	x	x	x
